Values after ≈ are worked out from the molar mass of the structure shown.
How the values were obtained:
B16 [1] = assay: Antitumor activity against B16 melanoma from B6 D2 F1 female mice as average weight change of animals between day 1 and day 5 after tumor implementation at a dose of 0.25 mg/kg/day (repeated ip injections, day 1-9); format: functional, Mus musculus; settings: route intraperitoneal
Summary of the method: (§1)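 B6D2F1 female mice (C57BL/6 × DBA/2) were implanted ip on day 0 with 0.5 mL of B16 suspension (1 g tumor homogenized in 9 mL 0.9% saline). Ip treatment was given once daily, day 1 to day 9. Body weight was recorded on days 1 and 5 after implantation, and the mean change per group was reported.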

B16 [2] = assay: Antitumor activity against B16 melanoma from B6 D2 F1 female mice evaluated as the number of survivors on day 5 at a dose of 0.50 mg/kg/day (repeated ip injections, day 1-9); format: functional, Mus musculus; settings: route intraperitoneal
Summary of the method: (§2)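 B16 melanoma homogenate (1 g tumor in 9 mL 0.9% saline), 0.5 mL implanted ip on day 0 in B6D2F1 female mice (C57BL/6 ♀ × DBA/2 ♂). Treatment ip once daily from day 1 to day 9. Toxicity scored as survivors on day 5. Median survival recorded and T/C computed as treated/control median survival, ≥125% significant.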

B16 [3] = assay: Antitumor activity against B16 melanoma from B6 D2 F1 female mice evaluated as Median survival time of treated mice at a dose of 0.06 mg/kg/day (repeated ip injections, day 1-9); format: functional, Mus musculus; settings: route intraperitoneal; summary of the method: as §2
B16 [4] = assay: Antitumor activity against B16 melanoma from B6 D2 F1 female mice evaluated as average weight change of animals between day 1 and day 5 after tumor implementation at a dose of 1 mg/kg/day; format: functional, Mus musculus
Summary of the method: (§3)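 B16 melanoma in B6D2F1 female mice: 0.5 mL of tumor homogenate (1 g in 9 mL 0.9% saline) was given ip on day 0. Ip dosing was on days 1, 5 and 9. The readout was the average body weight change between day 1 and day 5 after tumor implantation.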

P388 [5] = assay: Antitumor activity against P388 Leukemia from CDF1 female mice evaluated as the number of survivors on day 5 at a dose of 0.06 mg/kg/day; format: functional, Mus musculus
Summary of the method: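 CDF1 female mice (BALB/c × DBA/2) inoculated ip with 10⁶ P388 cells on day 0. Drug given ip in 2% methanol on days 1, 5 and 9. Ten mice per dose group, with a larger control group. Body weight and survival were recorded on days 1 and 5, with toxicity taken as survivors on day 5. Mortality was followed for 30 days to give median survival time.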

P388 [6] = assay: Median survival time of treated mice at a dose of 1 mg/kg/day; format: functional, Mus musculus
P388 [7] = assay: Antitumor activity against P388 Leukemia from CDF1 female mice evaluated as Median survival time of treated mice at a dose of 0.12 mg/kg/day; format: functional, Mus musculus
Summary of the method: (§4)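 CDF1 female mice (BALB/c ♀ × DBA/2 ♂) given 10⁶ P388 cells ip on day 0. Drug in 2% methanol given ip on days 1, 5 and 9, 10 mice per group and more controls. Toxicity is survivors on day 5, with weight change between days 1 and 5. Mortality followed 30 days. T/C% is treated over control median survival (NCI method), significant at ≥125%.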

P388 [8] = assay: Average weight change of animals between day 1 and day 5 after tumor implementation at a dose of 0.03 mg/kg/day; format: functional, Mus musculus
Summary of the method: (§5)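 P388 leukemia: CDF1 female mice were inoculated ip with 10⁶ cells on day 0. Treatment in 2% methanol was given ip on days 1, 5 and 9, with 10 mice per group and a larger control group. Body weight was recorded on days 1 and 5 post-implant, and the average change was reported.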

B16 [9] = assay: Antitumor activity against B16 melanoma from B6 D2 F1 female mice evaluated as Median survival time of treated mice at a dose of 0.03 mg/kg/day; format: functional, Mus musculus
Summary of the method: (§6)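 B6D2F1 female mice (C57BL/6 ♀ × DBA/2 ♂) implanted ip on day 0 with 0.5 mL of B16 tumor suspension (1 g homogenized in 9 mL 0.9% saline). Dosing ip on days 1, 5 and 9. Day-5 survivors give toxicity. Median survival of treated vs control mice gives T/C%, with ≥125% significant.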

B16 [10] = assay: Antitumor activity against B16 melanoma from B6 D2 F1 female mice as average weight change of animals between day 1 and day 5 after tumor implementation at a dose of 0.06 mg/kg/day (repeated ip injections, day 1-9); format: functional, Mus musculus; settings: route intraperitoneal; summary of the method: as §1
B16 [11] = assay: Antitumor activity against B16 melanoma from B6 D2 F1 female mice evaluated as average weight change of animals between day 1 and day 5 after tumor implementation at a dose of 0.25 mg/kg/day; format: functional, Mus musculus; summary of the method: as §3
L1210 [12] = assay: Antitumor activity against L1210 Lymphoid Leukemia from CDF1 female mice (T/C) as median survival time of treated mice (T) over that of control mice (C) at a dose of 0.50 mg/kg/day; format: functional, Mus musculus
Summary of the method: (§7)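 L1210 leukemia, 10⁵ cells ip on day 0 into CDF1 female mice (BALB/c ♀ × DBA/2 ♂). Drug in 2% methanol given ip on days 1, 5 and 9, 10 mice per group. Survivors and body weight recorded on days 1 and 5, with toxicity as survivors on day 5. Deaths followed for 30 days. T/C = treated/control median survival time, significant at ≥125%.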

L1210 [13] = assay: In vitro cytostatic activity determined on L1210 leukemia cells at 24 hours.; format: functional; settings: Mus musculus, L1210, 24 h; read-out: ID50 (the source's name)
Summary of the method: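 Log-phase L1210 cells were seeded at 0.8 × 10⁵ cells/mL in RPMI 1640 with 20% heat-inactivated horse serum, 2 mmol/L L-glutamine, streptomycin and penicillin. Drugs in ethanol (0.5% final) were tested at several concentrations.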

B16 [14] = assay: Antitumor activity against B16 melanoma from B6 D2 F1 female mice evaluated as the number of survivors on day 5 at a dose of 0.25 mg/kg/day (repeated ip injections, day 1-9); format: functional, Mus musculus; settings: route intraperitoneal; summary of the method: as §2
B16 [15] = assay: Antitumor activity against B16 melanoma from B6 D2 F1 female mice evaluated as the number of survivors on day 5 at a dose of 0.25 mg/kg/day; format: functional, Mus musculus; summary of the method: as §6
B16 [16] = assay: Antitumor activity against B16 melanoma from B6 D2 F1 female mice(T/C) was evaluated from the median survival time of treated mice (T) over that of control mice (C) at a dose of 0.50 mg/kg/day; format: functional, Mus musculus; summary of the method: as §6
L1210 [17] = assay: Antitumor activity against L1210 Lymphoid Leukemia from CDF1 female mice as average weight change of animals between day 1 and day 5 after tumor implementation at a dose of 1.0 mg/kg/day; format: functional, Mus musculus
Summary of the method: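 CDF1 female mice (BALB/c × DBA/2) received 10⁵ L1210 cells ip on day 0. Drug was dissolved in 2% methanol and given ip on days 1, 5 and 9, to 10 mice per group. Weights were taken on days 1 and 5, and the mean change was reported.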

B16 [18] = assay: Antitumor activity against B16 melanoma from B6 D2 F1 female mice evaluated as the number of survivors on day 5 at a dose of 1 mg/kg/day; format: functional, Mus musculus; summary of the method: as §6
P388 [19] = assay: Average weight change of animals between day 1 and day 5 after tumor implementation at a dose of 0.06 mg/kg/day; format: functional, Mus musculus; summary of the method: as §5
L1210 [20] = assay: Antitumor activity against L1210 Lymphoid Leukemia from CDF1 female mice as Median survival time of treated mice at a dose of 0.50 mg/kg/day; format: functional, Mus musculus; summary of the method: as §7
B16 [21] = assay: Antitumor activity against B16 melanoma from B6 D2 F1 female mice as Median survival time of treated mice at a dose of 0.03 mg/kg/day (repeated ip injections, day 1-9); format: functional, Mus musculus; settings: route intraperitoneal; summary of the method: as §2
P388 [22] = assay: Antitumor activity (T/C) was evaluated from the median survival time of treated mice (T) over that of control mice (C) at a dose of 0.06 mg/kg/day; format: functional, Mus musculus; summary of the method: as §4

## COc1ccc(C[C@H]2C(=O)O[C@H](C)[C@H](NC(=O)[C@@H](CC(C)C)N(C)C(=O)C3CCCN3C(=O)[C@@H](C)O)C(=O)NC(C(C)C)[C@H](O)CC(=O)O[C@@H](C(C)C)C(=O)[C@H](C)C(=O)N[C@@H](CC(C)C)C(=O)N3CCC[C@H]3C(=O)N2C)cc1 (some centres not stated) [NORDIDEMNIN]
B16 [1]
  Body weight change: -2.1 g
B16 [2]
  Toxicity: 1
B16 [3]
  median survival time, days: 27.8
B16 [4]
  Body weight change: 0 g
P388 [5]
  Toxicity: 1
P388 [6]
  median survival time, days: 19.9
P388 [7]
  median survival time, days: 14.7
P388 [8]
  Body weight change: 0 g
B16 [9]
  median survival time, days: 19.3
B16 [10]
  Body weight change: -0.3 g
B16 [11]
  Body weight change: 0 g
L1210 [12]
  T/C: 117%
L1210 [13]
  IC50: 3.6 ng/mL (≈ 3.28 nM)
B16 [14]
  Toxicity: 1
B16 [15]
  Toxicity: 1
B16 [16]
  T/C: 147%
L1210 [17]
  Body weight change: -0.5 g
B16 [18]
  Toxicity: 1
P388 [19]
  Body weight change: 0.2 g
L1210 [20]
  median survival time, days: 10.7
B16 [21]
  median survival time, days: 26.5
P388 [22]
  T/C: 123%
